Assay outcomes: PubChem BioAssay, The Scripps Research Institute Molecular Screening Center
HTR1E agonist: 5-HT1E receptor agonists, primary screen, cell-based, HTS | 5-hydroxytryptamine receptor 1E (Homo sapiens), P28566 | activation, % at 6 µM | CHO 5-HT1E Ga15 NFAT-bla reporter, FRET; 0% DMSO wells, 100% control agonist wells | hit rate 0.69% among 65,000;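 active = activation above a set limit, the screen-wide mean activation plus 3 SD, cut at about 8.5% in these data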
5HT1a ag: human 5-HT1a receptor agonists, primary screen, cell-based, CHO, Ga15 NFAT-bla reporter; CHO 5-HT1a Ga15 NFAT-bla reporter, FRET ratio; 0% basal, 100% maximal reference agonist; activation, % at 10 µM; hit rate 0.56% among 65,000; AID 567, 2006;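 active = activation above the screen-wide mean activation plus 3 SD, cut at about 19% in these data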
Target sequence (P08908 whole entry, looked up): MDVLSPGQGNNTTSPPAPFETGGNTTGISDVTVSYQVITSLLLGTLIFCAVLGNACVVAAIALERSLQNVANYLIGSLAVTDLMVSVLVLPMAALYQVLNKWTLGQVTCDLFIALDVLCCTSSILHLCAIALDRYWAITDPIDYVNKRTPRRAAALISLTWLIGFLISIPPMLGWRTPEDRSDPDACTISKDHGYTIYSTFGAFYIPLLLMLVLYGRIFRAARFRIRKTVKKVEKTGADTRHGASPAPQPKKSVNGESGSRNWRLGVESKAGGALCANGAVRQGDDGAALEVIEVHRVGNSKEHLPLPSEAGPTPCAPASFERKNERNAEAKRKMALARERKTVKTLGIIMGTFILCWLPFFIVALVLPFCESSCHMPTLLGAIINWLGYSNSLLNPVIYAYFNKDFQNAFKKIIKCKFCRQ
5HT1a antag: human 5-HT1a receptor antagonists, primary screen, cell-based, CHO, Ga15 NFAT-bla reporter. CHO 5-HT1a Ga15 NFAT-bla reporter, antagonist mode. inhibition, % at 10 µM. hit rate 0.68% among 62,000;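 active = inhibition above the mean of all tested compounds plus 3 SD, cut at about 43% in these data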;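 note: receptor stimulated by 5-CT agonist at 100 nM near EC80; beta-lactamase reporter measured by ratiometric fluorescence of a cleavable substrate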
HEK293 NFkB inh: inhibitors of PMA/ionomycin-induced NF-kB reporter, primary screen, antigen receptor NF-kB inhibitor project, cell-based, HEK-293 luciferase reporter, luminescence | AID 465, 2006 | hit rate 0.21% among 62,000 | HEK-293 NF-kB luciferase reporter | inhibition, % at 3 µM;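 active = inhibition above the mean of all tested compounds plus 3 SD, cut at about 40% in these data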
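System: NF-kB luciferase reporter HEK-293 cells | Replication: Single test | Control set: DMSO vs reference inhibitor | Evaluation: % inhibition | Schedule: 1 h pretreatment, 16 h stimulation, 37 °C | Probe or stimulus: PMA with ionomycin | Compound dosing: One dose, 3 µM | Detection: Luciferase luminescence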
HTR1E antagonist: 5-HT1E receptor antagonists, primary screen, cell-based, HTS | 5-hydroxytryptamine receptor 1E (Homo sapiens), P28566 | CHO 5-HT1E Ga15 NFAT-bla reporter, FRET, antagonist | inhibition, % at 6 µM | hit rate 0.99% among 65,000 | AID 571, 2007;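 active = inhibition above a set limit, the mean inhibition across every tested compound plus 3 SD, cut at about 29% in these data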;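 note: signal is the 460 over 535 nm emission ratio of beta-lactamase substrate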
Large screens that a line does not name were inactive. Compounds with a hit are over-represented: about 2.6% of the library has one in this group of screens.

COCCN1C(=O)C(CC(=O)Nc2ccc(C(C)=O)cc2)SC1=Nc1ccccc1 (configuration not stated)	5HT1a ag 172
CC(=O)Nc1ccc2nc(C3CCCCC3)[nH]c2c1	none
FC(F)(F)c1cc(-c2cccs2)nc(N2CCOCC2)n1	none
Cc1cc(/C=N/n2cnnc2)c(C)n1-c1ccc(OCc2ccccc2F)cc1	HTR1E antagonist 29
O=C(OCCNc1ncc(C(F)(F)F)cc1Cl)c1ccc(S(=O)(=O)N2CCOCC2)cc1	none
COc1ccc(CCN2CC(C#N)=C3c4cc(OC)c(OC)cc4CCN3C2)cc1OC	HTR1E antagonist 38
CCCCCn1c(=O)[nH]c2cc(C(=O)NCCCN3CCC(C)CC3)ccc2c1=O	none
COCCN1CCN(c2c(C)c(C)nc3cc(-c4cccc(OC)c4)nn23)CC1	none
COc1cccc(-c2cc(C(F)(F)F)nc(N3CCCCC3)n2)c1	5HT1a ag 99
Cc1cc(C)c2c(=O)n(-c3ccccc3)[nH]c2n1	HTR1E agonist 13
Nc1nc(CSCc2ccccc2)nc(N2CCOCC2)n1	none
CCCSc1nnc(NC(=O)Nc2ccc(F)cc2)s1	HTR1E antagonist 32.3 (no result: 5HT1a antag, HEK293 NFkB inh)
Cc1cc(-n2c(=O)c(C#N)cc3c(=O)n4ccccc4nc32)no1	HTR1E agonist 19, 5HT1a ag 72
O=C(c1ccco1)c1cn[nH]c1-c1ccc(Cl)cc1O	none
COc1ccc(C(=O)N2CCCC(c3nc(-c4cccs4)no3)C2)cc1 (configuration not stated)	none
CC1CCCN(C(C(=O)Nc2ccc3c(c2)OCO3)c2ccccc2)C1 (configuration not stated)	5HT1a antag 49
Clc1ccc(OCCN2CCN(c3ncnc4sccc34)CC2)cc1	HEK293 NFkB inh 62.4
C(=N\c1nc2ccccc2n1Cc1ccccc1)/c1cccs1	none
N[C@@H](Cc1ccc(O)c(I)c1)C(=O)O	none (no result: 5HT1a antag, HEK293 NFkB inh)
Cc1cccn2c(=O)c3cc(C#N)c(=NC(=O)c4ccncc4)n(Cc4ccco4)c3nc12	none
CN(C)CCCN1c2ccccc2Sc2ccc(C(F)(F)F)cc21	HTR1E agonist 11.7 (no result: 5HT1a antag, HEK293 NFkB inh)
O=C(NC1CCCCCCC1)c1ccc2c(c1)N(Cc1ccc(F)cc1)C(=O)CS2=O (configuration not stated)	none
NC(Cc1ccc2nonc2c1)C(=O)O (configuration not stated)	5HT1a ag 54
CCOC(=O)c1ccc(NS(=O)(=O)c2cc(C)ccc2OC)cc1	none
c1ccc(Oc2ccc(-n3cnnn3)cc2)cc1	HTR1E antagonist 29
Fc1cc(Br)ccc1Nc1nc2ccccc2n2nnnc12	HTR1E agonist 15
CCCCc1nc2sc3c(c2c(=O)[nH]1)CCC3	none (no result: 5HT1a antag, HEK293 NFkB inh)
COc1ccc(-c2cc(C(F)(F)F)nc(N3CCN(C)CC3)n2)cc1	HTR1E agonist 18
COc1ccc(-c2nnc(SCC(=O)N(Cc3ccccc3)C(C)(C)C)o2)cc1OC	none
Cn1cccc1Cc1nnc(SCC(=O)N2CCOCC2)n1CCc1ccccc1	5HT1a ag 472.8
COc1ccccc1N1CCN(C2=CC(=O)CCC2)CC1	HTR1E agonist 32
O=C(Nc1nccs1)c1cc(S(=O)(=O)N2CCOCC2)ccc1Cl	none
CCn1c(C)nc2cc(C(=O)OCCC(F)(F)F)ccc21	5HT1a ag 26
CC(=O)c1ccc(Nc2ncnc3c2oc2ccccc23)cc1	none
O=C1c2[nH]nc(-c3ccccc3O)c2C(c2ccc(F)cc2)N1Cc1ccco1 (configuration not stated)	5HT1a antag 53
O=C(COc1ccccc1)Nc1nn[nH]n1	none
CC(=O)Nc1ccccc1N(C)S(=O)(=O)c1ccc(C)cc1	none
CCn1c(C(=O)N2CCC(C(=O)NCc3ccc4c(c3)OCO4)CC2)cc2sccc21	5HT1a ag 20
CCCCn1c(NC(=O)CC)c(C#N)c2nc3ccccc3nc21	none
CCOC(=O)C1CCCN(C(=O)Nc2cccc(Cl)c2)C1 (configuration not stated)	none
Cc1noc(C)c1CSc1ncnc2ccccc12	none
CCN(CC)c1ccc(NC(=O)c2cc(OC)cc(OC)c2)c(C)c1	5HT1a antag 52.0, HTR1E antagonist 42.1
CCCCn1c(=O)[nH]c(=O)c2c1nc(-c1ccc(C#N)cc1)n2C1CCCC1	none
CCOC(=O)c1cc2c(ccn2C)n1CC(=O)N1CCN(c2ccccc2OC)CC1	none
O=C(Nc1ccc2oc(-c3ccccc3Cl)nc2c1)c1cncc(Br)c1	5HT1a ag 64
Nc1nonc1/C(=N/O)N1CCN(CCO)CC1	none
O=C(Nc1ccc(N2CCOCC2)cc1)C1CCCN(S(=O)(=O)c2cccc(C(F)(F)F)c2)C1 (configuration not stated)	none
Cc1ccc(-n2c(SCC(=O)N3CCOCC3)nnc2-c2cccnc2)cc1	none
COC(=O)c1cc(Br)c(=O)n(-c2ccc(C(C)=O)cc2)c1	none
CCOCCN1CCN(c2c(C)c(C)nc3cc(-c4cc(OC)cc(OC)c4)nn23)CC1	HTR1E antagonist 40
Cc1ccc(-c2cc(-c3ccc(C)o3)nc(N)c2C#N)cc1	none
COc1ccc(-c2cc(C(F)(F)F)nc(N3CCCCCC3)n2)cc1	none
CC1c2nc3ccccc3n2C(CC(=O)NCc2ccccn2)C(=O)N1Cc1ccccc1 (configuration not stated)	none
CN(C)CCOc1ccccc1Cc1ccccc1	HTR1E agonist 16 (no result: 5HT1a antag, HEK293 NFkB inh)
CCOC(=O)C(C)Oc1cccc2c(=O)n(CC(=O)NCc3ccco3)ccc12 (configuration not stated)	HTR1E antagonist 38
COc1ccc(-n2c(NC(=O)c3ccco3)c(C#N)c3nc4ccccc4nc32)cc1	5HT1a ag 22
CCC(c1nnnn1C(C)(C)C)N1CCN(c2cc(Cl)ccc2C)CC1 (configuration not stated)	5HT1a antag 44
COc1cc2c(=O)n(-c3ccc(C)cc3)c(=O)n(CC(=O)c3ccc4c(c3)OCO4)c2cc1OC	none
CC(C)n1c(=NC(=O)c2ccco2)c(C#N)cc2c(=O)n3ccccc3cc21	HTR1E agonist 9.2, 5HT1a ag 29
COCCCNC(=O)CSC1=Nc2ccccc2C2=NC(CC(=O)NCc3ccccc3)C(=O)N12 (configuration not stated)	none
COc1ccc(CNC(C)C2COc3ccccc3O2)c(OC)c1 (configuration not stated)	HTR1E agonist 13
Cc1cnn(-c2nc(-c3cccs3)cc(C(F)(F)F)n2)c1	HTR1E antagonist 29
O=C(c1n[nH]c2c1CCCC2)n1ccnc1	none
O=c1c2c3n(c(=O)nc2[nH]n1-c1ccccc1)CCCCC3	none
